Assay results of several laboratories.
Protocols differ between the studies behind these lines.
Read-out: cell growth or viability

| SMILES | cell line | method | time | IC50 |
| --- | --- | --- | --- | --- |
| CC(=O)c1ccc(O)cn1 | Hepa-1c1c7 | crystal violet | 48 h | > 100 µM |
| CC(=O)Oc1ccc2c(c1)C(C)=CC(C)(C)N2Cc1ccccc1 | PLC5 | MTT | 72 h | 18 µM |
| N[C@@H](CC(=O)N1CCN(C(c2ccc(F)cc2)c2ccc(F)cc2)CC1)C(=O)N1Cc2ccccc2C1 | SKM-1 | ATP luminescence | 48 h | 0.346 µM |
| CN(C)CCCOc1cc(NC(=O)c2cc(Cl)cc(C(=O)Nc3cc(OCCCN(C)C)c4ccccc4n3)n2)nc2ccccc12 | U2OS | ATP luminescence | 72 h | 1.8 µM |
| COc1cc(-c2ncn(/C=C\C(=O)OC(C)C)n2)cc(C(F)(F)F)c1 | HEL | – | 72 h | 0.104 µM |
| COc1cc(C)c(-c2c(C)cc(OC)c3c(=O)cc(-c4ccc(N(C)C)cc4)oc23)c2oc(-c3ccc(N(C)C)cc3)cc(=O)c12 | HeLa | MTT | 48 h | 1.4 µM |
| CC(C)[C@H](N)C(=O)N1CCC[C@H]1B(O)O | NB-4 | ATP luminescence | 48 h | 0.1 µM |
| COc1cc(Nc2nccc(-c3cnn4nc(OC)ccc34)n2)cc(C(F)(F)F)c1 | SK-N-SH | ATP luminescence | – | 0.97 µM |
| O=C(Nc1cc(OCCN2CCCC2)c2ccccc2n1)c1cc(OCCN2CCCC2)cc(C(=O)Nc2cc(OCCN3CCCC3)c3ccccc3n2)n1 | U2OS | ATP luminescence | 72 h | 2.1 µM |
| C[S@@+]([O-])CCCCN=C=S | Hepa-1c1c7 | – | – | 15.2 µM |
| Cc1ccc(O)c(/C=N/c2nc(Oc3ccccc3)nn2-c2ccc(C(=O)O)cc2)c1 | RPE-1 | MTT | – | 33.7 µM |
| CN(C)CCCOc1cc(NC(=O)c2cccc(C(=O)Nc3cc(OCCCN(C)C)c4ccccc4n3)n2)nc2ccccc12 | U2OS | ATP luminescence | 72 h | 2.1 µM |
| COc1nc(OCc2cccc(-c3ccccc3)c2C)ccc1CNCCNC(C)=O | HCT-8 | MTT | – | 3.9 µM |
| COc1cc(OC)c2c(=O)cc(-c3ccc(N(C)C)cc3)oc2c1-c1c(OC)cc(OC)c2c(=O)cc(-c3ccc(N(C)C)cc3)oc12 | HeLa | MTT | 48 h | 43.8 µM |
| CSc1nc(/N=C/c2ccc(O)cc2)n(-c2ccc(C(=O)O)cc2)n1 | RPE-1 | MTT | – | 39.1 µM |
| O=C(Nc1cc(OCCN2CCCC2)c2ccccc2n1)c1cc(Cl)cc(C(=O)Nc2cc(OCCN3CCCC3)c3ccccc3n2)n1 | U2OS | ATP luminescence | 72 h | 2.3 µM |

| SMILES | cell line | method | time | IC50 |
| --- | --- | --- | --- | --- |
| CC[C@@H](C)[C@H](N)C(=O)N1Cc2ccccc2C1 | SKM-1 | ATP luminescence | 48 h | 0.181 µM |
| CCCCc1ccc2[nH]c(NC(=O)OC)nc2c1 | SCC-9 | CCK-8 | 72 h | 0.0769 µM |
| O=C(O)c1ccc(-n2nc(Oc3ccccc3)nc2/N=C/c2cc([N+](=O)[O-])ccc2O)cc1 | RPE-1 | MTT | – | 26.8 µM |
| NCCCOc1cc(NC(=O)c2cc(Cl)cc(C(=O)Nc3cc(OCCCN)c4ccccc4n3)n2)nc2ccccc12 | U2OS | ATP luminescence | 72 h | 0.3 µM |
| CSc1nc(/N=C/c2cc([N+](=O)[O-])ccc2O)n(-c2ccc(C(=O)O)cc2)n1 | RPE-1 | MTT | – | 24 µM |
| NCCOc1cc(NC(=O)c2cc(OCc3c[nH]nn3)cc(C(=O)Nc3cc(OCCN)c4ccccc4n3)n2)nc2ccccc12 | U2OS | ATP luminescence | 72 h | > 40 µM |
| COc1cccc2c1C(=O)c1c(O)c3c(c(O)c1C2=O)C[C@@](O)(C(=O)CO)C[C@@H]3O[C@H]1C[C@H](N)[C@H](O)[C@H](C)O1 | RPE-1 | MTT | – | 22.6 µM |
| CN1c2ccccc2C(=O)N2[C@H](C(=O)Nc3ccc(/C=C/C(=O)NO)cc3)Cc3c([nH]c4ccccc34)[C@@H]12 | HEL | – | – | 0.34 µM |
| C#CCOc1cc(C(=O)Nc2cc(OCCN)c3ccccc3n2)nc(C(=O)Nc2cc(OCCN)c3ccccc3n2)c1 | U2OS | ATP luminescence | 72 h | 4.9 µM |
| Nc1nc(Oc2ccccc2)nn1-c1ccc(C(=O)O)cc1 | RPE-1 | MTT | – | 25.7 µM |
| COc1cc(C(=O)Nc2cc(OCCN3CCCC3)c3ccccc3n2)nc(C(=O)Nc2cc(OCCN3CCCC3)c3ccccc3n2)c1 | U2OS | ATP luminescence | 72 h | 1.6 µM |
| CSc1nc(NC(=S)NCCc2ccccc2)n(-c2ccc(C(=O)O)cc2)n1 | RPE-1 | MTT | – | 28.3 µM |
| FC(F)(F)c1ccc(C(c2c[nH]c3ccccc23)c2c[nH]c3ccccc23)cc1 | U2OS | ATP luminescence | 22 h | 12.6 µM |
| CSc1nc(N)n(-c2ccc(C(=O)O)cc2)n1 | RPE-1 | MTT | – | 41.8 µM |
| CC(C)C[C@H](NC(=O)[C@H](Cc1ccccc1)NC(=O)c1cnccn1)B(O)O | SK-N-SH | ATP luminescence | – | 0.008 µM |
